# The list is not random: actives were taken first. Their share in the collection is about 1.9%.
# ADAM17 inh = inhibits human ADAM17; inhibition, % at 6.95 µM; actives 0.83% (n = 370,000); AID 720648; recombinant ADAM17, EDANS/DABCYL FRET peptide cleavage;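 active = inhibition above the mean of compounds lying between control limits plus 3 SD, set per campaign, cut at about 8.5% in these data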;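 note: 0% = DMSO-only wells as the low control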
# Target sequence (P78536 215-824 limits assumed): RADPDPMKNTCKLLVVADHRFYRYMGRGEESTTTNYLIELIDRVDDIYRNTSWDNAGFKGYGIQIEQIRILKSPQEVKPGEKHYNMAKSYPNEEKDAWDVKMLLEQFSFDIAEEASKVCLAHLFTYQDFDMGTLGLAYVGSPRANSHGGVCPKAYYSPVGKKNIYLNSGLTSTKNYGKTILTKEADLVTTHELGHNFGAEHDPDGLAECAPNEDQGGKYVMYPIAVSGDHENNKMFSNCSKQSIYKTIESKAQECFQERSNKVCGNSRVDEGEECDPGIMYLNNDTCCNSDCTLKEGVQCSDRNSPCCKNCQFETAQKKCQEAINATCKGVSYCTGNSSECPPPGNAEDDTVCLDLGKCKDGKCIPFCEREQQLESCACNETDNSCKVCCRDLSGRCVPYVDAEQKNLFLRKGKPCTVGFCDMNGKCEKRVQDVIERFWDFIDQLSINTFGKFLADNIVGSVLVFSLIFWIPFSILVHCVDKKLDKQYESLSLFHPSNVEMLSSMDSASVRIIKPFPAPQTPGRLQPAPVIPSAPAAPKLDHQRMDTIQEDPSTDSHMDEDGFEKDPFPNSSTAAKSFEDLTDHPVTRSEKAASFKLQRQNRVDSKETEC
# ADAM10 inh = inhibits human ADAM10. O14672. recombinant ADAM10, EDANS/DABCYL FRET peptide cleavage, 3 h. inhibition, % at 7 µM. actives 0.62% (n = 370,000). AID 720582;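 active = inhibition above a per-campaign cutoff equal to the mean of compounds falling between control-based bounds plus 3 SD, cut at about 20% in these data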;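 note: 0% = DMSO wells while the 100% control is not disclosed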
# SENP1 FRET inh = SENP1 (human) catalytic domain inhibition; inhibition, % at 10 µM; AID 624204; Q9P0U3; actives 0.21% (n = 360,000); recombinant SENP1 catalytic domain, CyPet-SUMO1-YPet FRET cleavage;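 active = inhibition at least 30% at 10 µM, raw YFP signal under a set limit, fluorescence ratio 0.5 to 1.5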;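 note: 0% = enzyme with DMSO and 100% = no enzyme wells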
#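 Compound: 10 µM single point, 0.5% DMSO; Test system: hSENP1 catalytic domain, recombinant; Timing: 50 min reaction at room temperature; Technique: FRET, CFP and YFP emission; Control set: no-enzyme wells low, DMSO-plus-enzyme wells high control.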
# FAS-TE inh = FAS thioesterase (human) inhibition; P49327; recombinant FAS-TE, OMFH fluorogenic substrate, fluorescence endpoint; inhibition, % at 15 µM; actives 0.67% (n = 360,000); AID 602261;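 active = compounds whose normalised, plate-corrected inhibition of enzyme fluorescence in the single-dose primary screen is 50% or more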;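 note: 0% = DMSO with enzyme and 100% = substrate without enzyme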
# ADAM10 confirm = confirmation of inhibitors of human ADAM10; shares compounds with ADAM10 inh; ADAM10 QFRET peptide cleavage, EDANS fluorescence; inhibition, % at 6.95 µM; actives 1% (n = 2,100); AID 743208;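 active = inhibition above about 20% chosen separately for each screening run, limit read from the data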;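 note: 0% = DMSO wells and 100% = marimastat wells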
# ADAM17 ctr = counter-screen for ADAM10 exosite inhibitors: inhibitors of human ADAM17. AID 743214. shares compounds with ADAM10 inh. inhibition, % at 6.95 µM. actives 0.5% (n = 2,100). ADAM17 QFRET peptide cleavage, EDANS fluorescence;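 active = mean triplicate inhibition above the solvent-only control wells' mean plus 3 SD, cut at about 12% in these data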;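 note: 0% = DMSO wells and 100% = marimastat wells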
# ADAM10 ctr = ADAM10 inhibition, counter-screen for ADAM17 exosite hits; shares compounds with ADAM17 inh; recombinant ADAM10, EDANS/DABCYL FRET peptide cleavage, 3 h; inhibition, % at 6.95 µM; actives 47% (n = 2,900); AID 743256;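 active = mean inhibition over the triplicate runs exceeds the activity threshold set in the earlier primary screen, cut at about 20% in these data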;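 note: 0% = DMSO wells and 100% = marimastat wells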
# ADAM17 confirm = human ADAM17 inhibition, confirmation; shares compounds with ADAM17 inh; recombinant ADAM17, EDANS/DABCYL QFRET peptide cleavage; actives 65% (n = 2,900); inhibition, % at 6.95 µM;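 active = mean inhibition across replicates above the hit cutoff set in the primary screen, cut at about 8.5% in these data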;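 note: 0% = DMSO wells and 100% = marimastat wells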
# Starred values were filed as active, the others as inactive; nt = no result given.
SMILES,ADAM17 inh,ADAM10 inh,SENP1 FRET inh,FAS-TE inh,ADAM10 confirm,ADAM17 ctr,ADAM10 ctr,ADAM17 confirm
Cc1cccc(N(CC(=O)NC2CCCC2)C(=O)c2nsc(Cl)c2Cl)c1C,-2,-7,2,9,nt,nt,nt,nt
CCOC(=O)c1c(C)[nH]c(C)c1S(=O)(=O)NCCN1CCN(c2cc(Cl)ccc2C)CC1,12*,24*,-2,15,4,2,nt,nt
COc1ccc(C(CC(=O)c2ccc(C)cc2)Nc2ccc([N+](=O)[O-])cc2)cc1 (configuration not stated),14*,20*,-6,43,6,2,19,13*
O=C(CCCCCN1C(=O)C2C3C=CC(C3)C2C1=O)Nc1ccc2ncccc2c1 (configuration not stated),-19,-61,nt,nt,nt,nt,nt,nt
CCOC(=O)C1=C(C)N(Cc2ccccc2)C(=O)NC1c1ccccc1OS(=O)(=O)c1ccccc1[N+](=O)[O-] (configuration not stated),9.8*,21*,2,40,14,4,49*,21*
COCc1cc(N2CCN(C(=O)OC(C)(C)C)C[C@@H]2C)ccc1N1CC[C@@H](O)C1,-1,-10,nt,nt,nt,nt,nt,nt
CC(=O)Nc1ccccc1N(CC(O)Cn1c2ccccc2c2ccccc21)S(=O)(=O)c1ccc(C)cc1 (configuration not stated),13*,25*,0,31,10,4,38*,23*
CN(C(=O)[C@@H]1CC=C[C@@H]2CCN(C3CCCCC3)C(=O)[C@@H]21)c1ccccc1,-1,-2,nt,nt,nt,nt,nt,nt
O=C(c1ccc(Cl)c(Cl)c1)N1CCC(=O)N(C(COCc2ccc(Cl)cc2)Cc2ccccc2)CC1 (configuration not stated),9.5*,20*,1,35,10,3,34*,16*
COc1ccc(NC(=O)CC2C(=O)N(C)C(=S)N2CCc2ccc(F)cc2)cc1 (configuration not stated),12*,21*,2,28,1,0,25*,14*
OC(c1ccc(F)cc1)c1ncc(-c2ccc(Oc3ccccc3)cc2)[nH]1 (configuration not stated),5,7,-3,12,nt,nt,nt,nt
Cc1cc(C)n(Cc2ccc(NC(=O)c3ccc(COc4ccccc4Br)cc3)cc2)n1,11*,29*,1,25,10,4,17,12*
C=C(C)COc1ccc(-c2n[nH]c(C)c2Oc2ccccc2OC)c(O)c1,12*,26*,3,-5,11,3,41*,20*
C[C@H](O)[C@@H]1CN2CCc3ccc(N4CCOCC4)cc3[C@@H]2C[C@@H]1N(C)C(=O)c1cccc(Cl)c1,-1,-7,nt,nt,nt,nt,nt,nt
CC(C)CCNC(=O)c1onc(CSc2ccccn2)c1C(=O)NCCC(C)C,6,20*,3,22,4,1,nt,nt
COc1ccc(CN(CCC(c2ccc(F)cc2)C2CCOC(C)(C)C2)C(=O)c2ccco2)cc1 (configuration not stated),14*,22*,-4,47,5,2,25*,15*
OC(c1ccccc1)(c1nc(-c2ccccc2)cs1)C(F)(F)F (configuration not stated),8.8*,23*,1,30,8,2,33*,17*
C=CCn1c(SCC(=O)Nc2ccccc2-c2ccccc2)nnc1-c1ccccc1,4,9,nt,nt,nt,nt,nt,nt
CC1=NN(c2ccc(C)cc2)C(=O)/C1=C\C=C\c1ccccc1,-5,-5,-1,0,nt,nt,nt,nt
COc1ccc2[nH]c3c(c2c1)CCN[C@]31C(=O)N(Cc2cn(Cc3ccccc3)nn2)c2ccc(F)cc21,-6,-15,nt,nt,nt,nt,nt,nt
COC(=O)[C@]12C[C@H](CC(=O)NCCc3ccccc3OC)C(=O)N(CCC3=CCCCC3)C1=C[C@H](C(C)C)O[C@@H]2C1CC1,2,5,nt,nt,nt,nt,nt,nt
O=C(c1ccc(C(F)(F)F)cc1)N1CCC(=O)N(C(COCc2ccc(Cl)cc2)Cc2ccccc2)CC1 (configuration not stated),9.9*,20*,1,32,4,2,14,8.7*
CCC(=O)Nc1ccc2c(c1)C(=O)N(C)[C@@H]1CC[C@@H](CC(=O)NCc3ccc(OC)cc3)O[C@H]1CO2,-5,-12,nt,nt,nt,nt,nt,nt
COc1ccc(S(=O)(=O)NCc2ccccn2)cc1Br,5,23*,0,-4,-2,0,nt,nt
Cc1cc(C)c(C#N)c(SCSCc2ccccc2)n1,4,7,-2,42,nt,nt,nt,nt
SMILES,ADAM17 inh,ADAM10 inh,SENP1 FRET inh,FAS-TE inh,ADAM10 confirm,ADAM17 ctr,ADAM10 ctr,ADAM17 confirm
Cc1cc(C)c2c(=O)n3c(nc2c1)C(Cc1ccc(O)cc1)NC(=O)c1cc2ccccc2cc1-3 (configuration not stated),8,23*,0,30,21*,8,nt,nt
O=C(NCC1CCCO1)C(c1cccs1)N(Cc1ccccc1)C(=O)c1ccc(-c2ccccc2)[nH]1 (configuration not stated),12*,30*,-1,27,12,4,18,14*
C=CCc1cccc(CNc2nc3ccccc3n2C)c1O,11*,20*,1,22,3,1,32*,17*
CC(OC(=O)c1cccc(S(=O)(=O)Nc2cccc(C(F)(F)F)c2)c1)C(=O)Nc1ccc2c(c1)OCCO2 (configuration not stated),9.2*,28*,2,19,5,1,28*,14*
COc1ccc(C(O)c2nc(-c3ccc(F)c(Cl)c3)cs2)cc1 (configuration not stated),5,16,2,26,nt,nt,nt,nt
CCN(CC)C(=O)C1CCCN(Cc2cccc(F)c2)C1 (configuration not stated),-1,79*,0,-8,1,0,nt,nt
O=C(/C=C/c1ccc(Cl)cc1)N1CCN(c2c(Cl)cccc2[N+](=O)[O-])CC1,12*,23*,1,39,4,1,19,8.7*
Cn1c(=O)c(=O)n(C)c2cc(S(=O)(=O)N3CCN(Cc4ccc(F)cc4)CC3)ccc21,4,-2,nt,nt,nt,nt,nt,nt
O=C(CCCOc1ccc(Cl)cc1Cl)Nc1ccncc1,-5,-4,3,-2,nt,nt,nt,nt
Cc1cccc(OCC(C)CN2CCC(C(O)(c3ccccc3)c3ccccc3)CC2)c1 (configuration not stated),-1,1,nt,nt,nt,nt,nt,nt
CC(C)C[C@H](NC(=O)c1nc[nH]c1C(=O)N[C@@H](CC(C)C)C(=O)OCc1ccccc1)C(=O)OCc1ccccc1,2,8,1,15,nt,nt,nt,nt
Cc1ccc(-c2noc(CN(C(=O)C(c3ccccc3)c3ccccc3)C(C)C)n2)cc1,5,20*,1,30,2,1,nt,nt

# Source: PubChem (several laboratories)
